Shown is part of a subset that was picked to be rich in hits.
KSHV LANA nucl – inhibitors of KSHV LANA binding to nucleosomes; 51,000 tested, 0.3% active; z-score (concentration not given with the values); FITC-LANA1-23 / chicken nucleosome fluorescence polarization; active compounds read low;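 active = both repeat wells score below -2 in polarization z-score versus plate sample wells, excluding overly bright wells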
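Material: Purified chicken nucleosomes with FITC-labelled LANA N-terminal peptide (1-23) | Reagent: 50 nM FITC-LANA1-23 probe | Medium: TEN-BT buffer, pH 7.5 | Times: 10–45 min incubation at room temperature | Detection: Fluorescence polarization | Replication: Duplicates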
BasE inh – BasE siderophore biosynthesis inhibition; purified BasE, fluorescence polarization binding displacement; inhibition, % (no concentration beside the values); 84,000 tested, 0.1% active; in the data active = inhibition above about 25%, passing the limit was not always enough;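 note: 0% = negative plate control signal and 100% = positive plate control signal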
Active calls of the source: *; . = not tested or not shown.

SMILES	KSHV LANA nucl	BasE inh
CC(C)CCNC(=O)C1CCCN(S(=O)(=O)N2CCC3(CC2)OCCO3)C1 (centres undefined)	-2.2*	2
O=C1CC(c2ccccc2O)=NN1	.	27*
Cc1ccc(NS(=O)(=O)c2cc(-c3cc(C)no3)ccc2C)nc1	.	-4
COc1ncnc(Cl)c1N	0.22	-1
Cc1cc(C)c2nc(NCCN3CCCC3)cc(C)c2c1	.	-4
Cc1nn(Cc2ccccc2Cl)c(Cl)c1/C=C/C(=O)OCC#N	.	1
CCC(=O)Nc1cccc(C2=NN(C(C)=O)C(c3ccc(F)cc3)O2)c1 (centres undefined)	-1.1	0
CC1(c2ccc(Cl)cc2)NC(=O)CS1 (centres undefined)	-2.4*	1
CC(C)N1CC=C2C(C1)C(c1ccccc1Cl)C(C#N)=C(N)C2(C#N)C#N (centres undefined)	-2.3*	26*
Nc1[nH]n(-c2ccccc2)c(=O)c1N=Nc1ccc(Cl)cc1	-0.77	4
CCOC(=O)C1=C(N)Oc2cc(C)oc(=O)c2C1c1ccccc1F (centres undefined)	-0.57	28*
O=C(CSc1n[nH]c(=O)[nH]c1=O)Nc1ccccc1C(=O)c1ccccc1	.	38*
Nc1ccc2nsnc2c1	-3.1*	26
Cc1ccc(OCC(=O)NC2CCC(C)CC2)cc1C (centres undefined)	.	1
CNC(=O)CSCc1ccc(C(=O)OC)o1	.	0
CCCOc1ccc(Cn2cnc3ccccc32)cc1	0.18	19
CCN1/C(=C(\C#N)c2nc(C#N)c(C#N)nc2N2CCOCC2)Nc2ccccc21	-3.2*	1
N#C/C(=C/c1ccc(O)c(O)c1)C(=O)OC/C=C/c1ccccc1	1.3	0
CCOC(=O)Cn1c2[n+](c3ccccc31)CC(O)CS2 (centres undefined)	-0.43	0
CCCc1c(C)nc(SCC(C)C)[nH]c1=O	0.58	-1
COc1ccc(NC(=O)CSc2nc(-c3ccccc3)cc(=O)[nH]2)cc1	.	-1
Oc1cc(O)cc(/C=C/c2ccc(O)c(O)c2)c1	-0.39	86*
COc1ccc(N2CCN(C(=O)c3ccc(-n4cnnc4)cc3Cl)CC2)cc1	-2*	3
O=C1NC2(Cc3ccccc3C2)Nc2ccccc21	-2*	2
O=C(CCc1nc2ccccc2c(=O)[nH]1)Nc1ccc(F)cc1	.	14
SMILES	KSHV LANA nucl	BasE inh
Cc1[nH]n(-c2ccccc2)c(=O)c1/C=N/O	-0.022	2
Cc1ccc2c(c1)c1nnc(SCC(=O)N3CCCCC3C)nc1n2C (centres undefined)	-0.069	2
CC(=O)Oc1ccccc1C(=O)Oc1cccc(C)c1	0.067	0
Cc1sc(NC(=O)C2=NNC(=O)CC2)nc1-c1ccc(F)cc1	.	-2
COc1cccc(C2C3=C(CC(C)(C)CC3=O)Nc3ccccc3N2C(C)=O)c1OC (centres undefined)	-0.8	-2
O=C1Oc2ccccc2C2c3sc(=O)[nH]c3SC(c3ccccc3)C12 (centres undefined)	-0.44	0
Cc1cccc(-n2c(C)cc(CNC(=O)NCC3CCCO3)c2C)c1 (centres undefined)	.	-3
Cc1ccccc1OCC1=NN2C(=N)/C(=C/c3ccc(N(C)C)cc3)C(=O)N=C2S1	-4.8*	11
CCN(CC)c1ccc(/C=C2\N=C(SC)SC2=O)cc1	-2.6*	9
COc1ccc(N/C(C)=C/C(=O)c2ccccc2)cc1	-0.32	0
COC(=O)c1ccccc1NC(=O)CN1Cc2ccccc2C1=O	-0.028	0
COC(=O)c1cc(NC(=O)C2CCCN(S(=O)(=O)N3CCC(C)CC3)C2)cc(C(=O)OC)c1 (centres undefined)	-1.5	1
Cc1ccc(C)n1-c1ccc(C(=O)O)cc1O	-0.18	47*
O=C(Nc1ccc2c(c1)CCC2)C1CCCO1 (centres undefined)	-2.1*	1
COc1ccc(OCCn2cnc3ccccc32)cc1	-0.2	26*
O=C(CCN1C(=O)/C(=C\C=C\c2ccco2)SC1=S)Nc1ccc(C(=O)O)c(O)c1	-0.23	33*
CCCN1CC=C2C(C#N)=C(N)C(C#N)(C#N)C(C(C)C)C2C1 (centres undefined)	-4*	22
CCOC(=O)N1CCN(S(=O)(=O)N2CCCC(C(=O)NCCC(C)C)C2)CC1 (centres undefined)	-0.25	1
O=C(Nc1ccccc1N1CCOCC1)c1cccc(N2C(=O)c3ccccc3C2=O)c1	.	0
O=C(c1ccccc1)N1CCN(C(=O)c2ccco2)CC1	-0.32	.
CC(=O)N1N=C(c2cccc(I)c2)OC1c1ccncc1 (centres undefined)	-0.15	59*
NS(=O)(=O)c1cc(Cl)c(NC(=O)CSC2CCCC2)c(Cl)c1	.	1
CC1=CC(C)=N/C1=C/c1c(O)[nH]c(=O)[nH]c1=O	-7.6*	1
O=c1[nH]c(=O)c2nc3cc(C(F)(F)F)ccc3nc2[nH]1	-2.9*	13
Cc1ccc(CCNC(=O)c2ccc3nc(-c4ccco4)c(-c4ccco4)nc3c2)cc1	-0.77	0
SMILES	KSHV LANA nucl	BasE inh
O=C(CSc1ccc2c(c1)OCCO2)NCC1COc2ccccc2O1 (centres undefined)	.	0
O=c1c2ccccc2nnn1CN1CCCC1c1ccc2c(c1)OCCCO2 (centres undefined)	.	3
CCN(CC)S(=O)(=O)c1ccc2c(c1)nc(-c1ccccc1)n2C	.	-2
Cc1[nH]n(-c2ccccc2)c(=O)c1C=Nc1ccc(O)cc1	.	53*
Cn1c2ccccc2c2cn[nH]c(=O)c21	0.084	-2
CCN(C(=O)NC1(C(F)(F)F)Oc2ccc(Cl)cc2O1)C1CCCCC1 (centres undefined)	-0.19	40*
Cc1ccc(S(=O)(=O)CC(=O)Nc2cc(Cl)ccc2N2CCOCC2)cc1	-1.2	-18
C/C(Cn1nnc2ccccc21)=N/OC(=O)c1c(F)cccc1F	0.5	53*
CC(C)CC(=O)Nc1ccc(C(=O)COC(=O)CSc2nnc(-c3ccc4c(c3)OCO4)o2)cc1	.	2
CCN1CC=C2C(C#N)=C(N)C(C#N)(C#N)C(c3ccc(OC)c4ccccc34)C2C1 (centres undefined)	-0.78	0
COC(=O)CCC(=O)Nc1ccc(-c2nc3ccccc3[nH]2)cc1	-1.3	0
CN1CC=C2C(C#N)=C(N)C(C#N)(C#N)C(Cc3ccccc3)C2C1 (centres undefined)	-1.8	19
CSC1=N/C(=C\c2ccccc2)C(=O)S1	-0.56	2
Nn1c(NNC(=O)c2ccccc2)nnc(-c2cccs2)c1=O	.	2
NC(=O)c1ccsc1NC(=O)COC(=O)c1ccccc1	.	40*
O=C(CSc1ncccn1)N1CCc2ccccc2C1	0.45	1
COc1ccc(N=C2C(=O)N(c3ccccc3)c3ccccc32)cc1	-0.75	.
CN(C)S(=O)(=O)c1ccc2oc(SCN3C(=O)c4ccccc4C3=O)nc2c1	.	2
CC(Cn1nnc2ccccc21)C(=O)O (centres undefined)	.	4
COc1ccc(N2CCN(C(=O)c3ccccc3OC)CC2)cc1	-0.53	-3
O=c1[nH]c2c(s1)C1c3ccccc3OC3CCCC(S2)C31 (centres undefined)	-9.8*	8
CCCN1CC=C2C(C#N)=C(N)C(C#N)(C#N)C(c3cccc(OC)c3)C2C1 (centres undefined)	-0.46	11
O=C1c2cccc3c(N4CCOCC4)ccc(c23)C(=O)N1c1ccccc1	-3.1*	13
O=C(CSc1ccccn1)Nc1ncccn1	-0.76	6
CC(CO)(CO)N=Cc1c(O)[nH]c(=O)[nH]c1=O	0.42	2
C1CNCCN1	1.5	-2
c1ccc(CN2CCOC(CNc3nc(-c4cccnc4)nc4ccccc34)C2)cc1 (centres undefined)	.	1

Bioassay records from PubChem BioAssay.
